The whole screen tested about 340,000 compounds, of which about 3,000 (0.88%) were called active. The entries come from a sample that favours actives as a whole. A number with no mark means an inactive call.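 Rule for the calls: active = inhibition above about 50% at 20 µM (limit read from the data); inactive = the rest.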

Sequence of Carboxy-terminal domain RNA polymerase II polypeptide A small phosphatase 1 (Homo sapiens) (Q9GZU7 76-261 limits assumed): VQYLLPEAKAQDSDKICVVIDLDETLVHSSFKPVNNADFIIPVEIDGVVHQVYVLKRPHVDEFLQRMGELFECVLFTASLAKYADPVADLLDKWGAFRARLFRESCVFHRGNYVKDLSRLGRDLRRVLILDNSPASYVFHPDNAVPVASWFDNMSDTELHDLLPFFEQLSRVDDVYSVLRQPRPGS

In the assay the target is Carboxy-terminal domain RNA polymerase II polypeptide A small phosphatase 1 (Homo sapiens) (UniProt Q9GZU7). The assay can be described thus: inhibition of human SCP1 dephosphorylation activity – biochemical, colorimetric, uHTS, primary screen (AID 493091).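 Note: plate controls were DMSO wells with enzyme for no effect and wells lacking enzyme for full effect.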 Conditions: Recombinant Scp1, phosphopeptide, malachite green phosphate absorbance; at 20 µM; active compounds read high. Summed up:
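Test system: SCP-1 phosphatase catalytic domain, residues 76-261 | Compound dosing: One concentration, 20 µM, with 1.0% DMSO | Schedule: 45 min room-temperature reaction, 5 min colour, 30 min stabiliser | Detection: Absorbance at 630 nm | Read-out basis: % inhibition of SCP-1 phosphate liberation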
On to `Nc1ncc(CN2CCCC(C(=O)Nc3ccc(-c4ccco4)cc3)C2)cn1` (stereo not drawn), for which the inhibition was -3.44%.

For `Cc1ccc(S(=O)(=O)NCC(=O)N2CCOCCOCCOCCOCC2)cc1`, the inhibition is -7.08%.

As to `COc1cc(/C=C/C(=O)OCC(=O)NC2CC2)cc(OC)c1OC`, the inhibition was 8.5%.

Regarding `O=C(COc1ccccc1)Nc1ccc(N2CCN(C(=O)c3cccs3)CC2)cc1`, the inhibition was -5.15%.

Regarding `COc1ccccc1OCCOc1ccc(/C=C2\C(=N)N3N=C(C)SC3=NC2=O)cc1`, the inhibition is -7.04%.

For the molecule `CC(=O)N1CCN(S(=O)(=O)c2cccc(C(=O)NC3CCC(C)CC3)c2)CC1` (stereo not drawn), the inhibition was 5.39%.

With `O=C(Cn1nnc(-c2ccc3c(c2)OCO3)n1)NCc1ccco1`, the inhibition is 60.1% (active).

With `NNC(=O)C1CC(O)CN1S(=O)(=O)c1ccc(Cl)cc1` (stereo not drawn), the inhibition was -8.23%.

`COc1cccc(CNCc2ccc3c(c2)OCO3)c1`: the inhibition was -9.52%.

As for `O=c1c2ccccc2oc2nc(C3CCCCC3)n(Cc3ccco3)c(=O)c12`, the inhibition was -2.2%.

For the molecule `COCCOC(=O)C1=C(C)NC(=O)NC1c1cc2c(cc1Br)OCO2` (stereo not drawn), the inhibition is -6.54%.

As to `C[C@]1(C(=O)NCCc2c[nH]c3ccccc23)C=C[C@@H](Cc2ccccc2)N1C(=O)c1ccccc1`, the inhibition is -5.17%.

In the case of `O=C(CNC(=O)c1cc2c(s1)CCC2)Nc1ccccc1Br`, the inhibition is -7%.

Take `CN(CCC1CCOCC1)Cc1cn[nH]c1-c1ccc(-c2ccccc2)cc1`: the inhibition was -1.75%.

On to `CN(C)C(CNC(=O)c1ccc(S(=O)(=O)NCc2ccco2)cc1)c1ccccc1` (stereo not drawn), for which the inhibition was -0.87%.

For `COc1ccc(C2=Nc3cc(C)ccc3OC2)cc1`, the inhibition is -3.61%.

On to `O=C(Nc1cc2c3c(c1)CC(=O)N3CCC2)c1ccccc1F`, for which the inhibition is -6.14%.

For `Cc1cc(C)nc(NS(=O)(=O)c2ccc(N3C(=O)C4CCCCC4C3=O)cc2)n1` (stereo not drawn), the inhibition was -3.6%.

Turning to `COc1ccc(S(=O)(=O)N(C)CC(=O)N2CCCC2)cc1Cl`, the inhibition is -2.74%.

For the molecule `CCN(CC)C(=O)Oc1ccc(OC(=O)N(CC)CC)cc1`, the inhibition was 7.37%.

In the case of `O=C1NC(c2ccccc2)Cc2ccncc21` (stereo not drawn), the inhibition is 5.3%.

For `O=C(COC(=O)c1cccnc1Cl)NC12CC3CC(CC(C3)C1)C2`, the inhibition was -2.71%.

Regarding `CS(=O)(=O)NCc1ccc(C(=O)NCc2ccccc2)cc1`, the inhibition is -6.79%.

As for `O=C(Nc1cccc(F)c1)[C@@H]1CCCN1`, the inhibition was 67.8% (active).

As for `COc1ccc2oc(=N)c(C(=O)Nc3ccc(Br)cc3)cc2c1`, the inhibition was 2.27%.

For the molecule `Cc1[nH]c2ccccc2c1/C=N/NC(=O)CNC(=O)c1ccc2c(c1)OCO2`, the inhibition was -5.09%.

`CC1CCN(c2ccc(S(=O)(=O)Nc3cc(C(=O)O)cc(C(=O)O)c3)cc2[N+](=O)[O-])CC1`: the inhibition was 54.5% (active).

As for `Cc1noc(C)c1NC(=O)Nc1cccc2c1O[C@H](CN(C)C(=O)Nc1ccccc1)[C@@H](C)CN([C@H](C)CO)C2=O`, the inhibition is -8.19%.

Take `COC(=O)c1sccc1NC(=O)CSc1ccccc1NS(=O)(=O)c1cc(Cl)ccc1Cl`: the inhibition is -13.4%.

`C/C=C(/C)C(=O)Nc1cccc(C2=NOC3(C2)C[C@@H](C(N)=O)N(C(=O)C2(C)CC2)C3)c1` (stereo partly drawn): the inhibition was -2.33%.

With `Cc1c(CC(=O)N2CCN(C(=O)C3COc4ccccc4O3)CC2)c(=O)oc2c(O)c(O)ccc12` (stereo not drawn), the inhibition was 79.7% (active).

On to `CN(CCOc1ccccc1)C(=O)c1cc(-c2ccco2)nc2ccccc12`, for which the inhibition is 49%.

For `CC(=O)Nc1ccccc1Sc1ccc2c3c(cccc13)C(=O)N(c1ccc(C)cc1)C2=O`, the inhibition is 53.1% (active).

On to `O=C(CCC1CCCN(C(=O)Cc2ccc(F)cc2)C1)N1CCN(c2ccccn2)CC1` (stereo not drawn), for which the inhibition is -6.06%.

For the molecule `CC(=O)c1ccc(NC(=O)C(C)N(C)CC(=O)Nc2ccccc2Cl)cc1` (stereo not drawn), the inhibition is 9.97%.

In the case of `Cc1ccc(CNC(=O)C2CCCN2C(=O)NCc2ccccc2)cc1` (stereo not drawn), the inhibition is -7.83%.

Regarding `COc1cccc(NC(=O)CN(C)C(=O)/C=C/c2cn(-c3ccccc3)nc2-c2cccs2)c1`, the inhibition was -11.8%.

For `COc1cccc2cc(C(=O)N(C)C)c(=O)oc12`, the inhibition was -2.27%.

Turning to `C=C1c2cccc(OC)c2O[C@H](C(=O)OCC)[C@@H]1CCCCCC`, the inhibition was 101% (active).

Turning to `O=C(COC(=O)CCC(=O)c1cccs1)NCc1ccco1`, the inhibition was 96.1% (active).

As for `O=C(CN1C(=O)COc2ccc(Cl)cc21)N1CCOCC1`, the inhibition was 3.98%.

As to `CCN(CC)c1ccc(C(=O)NNC(=O)CCc2nc3ccccc3c(=O)[nH]2)cc1`, the inhibition is -4.7%.

On to `CCOC(=O)c1cc2occc2n1CC(=O)N1CCN(C(=O)c2ccco2)CC1`, for which the inhibition is -2.95%.

For `COc1ccccc1C(=O)NN1C(=O)C2C3C=CC(O3)C2C1=O` (stereo not drawn), the inhibition was -11.3%.

As to `Cc1ccc(-c2noc(C3CCCN(C(=O)c4cccc(Cl)c4)C3)n2)o1` (stereo not drawn), the inhibition was -1.22%.

Regarding `N/C(=N\OC(=O)Cc1ccccc1[N+](=O)[O-])c1ccc(Br)cc1`, the inhibition was -4.88%.

As to `O=C(NN=Cc1ccccc1O)NN=Cc1ccccc1O`, the inhibition is 85.7% (active).

Consider `O=CN1CCN(C(=O)c2ccc3c(c2)OCO3)CC1`, for which the inhibition was -4.58%.

Consider `CCOC(=O)C1=C(C)c2ccccc2OC1C(=O)OCC` (stereo not drawn), for which the inhibition is -1.33%.

Regarding `Cc1ccc(CNC(=O)CCNC(=O)Cn2ccc3ccccc3c2=O)cc1`, the inhibition was -12.1%.

`Cc1ccccc1NC(=O)CN1C(=O)N/C(=C\c2cccn2-c2cccc(C(=O)O)c2)C1=O`: the inhibition is 65.5% (active).

With `C=Cc1ccc(C(=O)N2CCCC(CCC(=O)N3CCN(c4ccccn4)CC3)C2)cc1` (stereo not drawn), the inhibition was 87.9% (active).

On to `COc1ccc(NS(=O)(=O)c2cccc3nsnc23)cc1Cl`, for which the inhibition was -12.1%.

On to `Cc1ccc(N=Cc2c(O)n(-c3nccs3)c(=O)c3ccccc23)c(C)c1`, for which the inhibition was 51.3% (active).

Turning to `Cc1cccc(NC(=O)c2cc(N3C(=O)CCC3=O)ccc2Cl)n1`, the inhibition was -6.1%.

In the case of `CCn1cc(C(=O)NCC(=O)NC(C)(C)CO)c(=O)c2cc3c(cc21)OCO3`, the inhibition was -9.05%.

For the molecule `CN(C)c1nc2n(c(=O)n1)CCO2`, the inhibition is 1.74%.

`COc1cccc(CNC(=O)CN(C)S(=O)(=O)c2ccc3c(c2)c(=O)n(C)c(=O)n3C)c1`: the inhibition was -11.9%.

For orientation: inhibition means the drop in the measured response relative to a control, in per cent.

(Values after PubChem BioAssay AID493091 (Sanford-Burnham Center for Chemical Genomics, 2011).)
